From PubChem
CSN inh: CSN deneddylation inhibition | 360,000 tested, 0.38% active | Purified CSN, SCF-Nedd8-OG deneddylation, fluorescence polarization | inhibition, % at 12.5 µM;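 active = pattern-corrected inhibition above about 35%, with an unprinted fluorescence ratio check between 0.5 and 1.5, limit read from the data, passing the limit was not always enough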
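test system = HEK293T-derived human Csn5 enzyme | amount = 0.24 nM Csn5 enzyme, final concentration | medium = Tris/NaCl/DTT buffer, pH 7.5 | schedule = 90 min reaction at room temperature | signal = FP | evaluation = inhibition of Csn5 cleavage, % | compound dosing = single dose of 12.5 µM compound with 0.25% DMSO | probe or stimulus = 10 nM SCFSkp2-Nedd8OG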
Rpn11 block: blocks the human proteasome subunit Rpn11; O00487; human 26S proteasome, Ub4-pepOG fluorescence polarization; 20S core pre-blocked with epoxomicin; calls only at 20 µM; 360,000 tested, 0.59% active;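 active = inhibition at 20 µM, scaled to each plate's controls, above about 33%, limit read from the data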
TPT1 inhibitor: inhibitors of Candida albicans tRNA 2'-phosphotransferase TPT1; recombinant caTPT1, FP RNA substrate dephosphorylation; 300,000 tested, 0.81% active; inhibition, % at 5 µM;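 active = inhibition above the mean of all tested compounds plus 3 SD, set per screening campaign, cut at about 24% in these data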
HNF4A DNA FP: change in binding of human HNF4 alpha to DNA | HNF4a-FITC DNA binding, fluorescence polarization, 1 h | 360,000 tested, 0.3% active | AID 1224865 | activity change, % at 10 µM | P41235; in the data active = activity change above about 30%, passing the limit was not always enough
caTPT1 confirm: TPT1 (C. albicans) inhibition, confirmation; shares compounds with TPT1 inhibitor; recombinant caTPT1, fluorescence polarization, RNase T1 coupled; inhibition, % at 5 µM; 2,400 tested, 74% active;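 active = inhibition above the primary screen limit, the mean inhibition of all tested compounds plus 3 SD, cut at about 25% in these data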
RNase T1 inh: blocks Aspergillus oryzae RNase T1, a TPT1 counter-screen. shares compounds with TPT1 inhibitor. RNase T1 cleavage, fluorescence polarization, 1536-well. inhibition, % at 5 µM. 2,400 tested, 83% active. AID 2153;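 active = inhibition above the solvent-only control well mean plus 3 SD, limit set per screening run, cut at about 23% in these data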;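 also: inhibitors block cleavage so intact labeled substrate keeps polarization high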
Target sequence (P00651 whole entry, looked up): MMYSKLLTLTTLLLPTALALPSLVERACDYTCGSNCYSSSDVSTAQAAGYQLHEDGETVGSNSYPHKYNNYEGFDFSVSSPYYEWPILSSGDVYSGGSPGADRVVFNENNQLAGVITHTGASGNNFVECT
Rpn11 confirm: confirmation of human proteasome Rpn11 inhibitors; shares compounds with Rpn11 block; purified human 26S proteasome, Ub4-pepOG fluorescence polarization; proteasome pretreated with epoxomicin; inhibition, % at 20 µM; 1,900 tested, 29% active; AID 602318
MMP-2 counter-1: MMP-2 (human) inhibition counter-screen. shares compounds with Rpn11 block. recombinant MMP-2, FRET peptide cleavage fluorescence. inhibition, % at 20 µM. 1,900 tested, 4% active. AID 602330;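 also: human MMP-2 activated beforehand with APMA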
Target sequence (P08253 whole entry, looked up): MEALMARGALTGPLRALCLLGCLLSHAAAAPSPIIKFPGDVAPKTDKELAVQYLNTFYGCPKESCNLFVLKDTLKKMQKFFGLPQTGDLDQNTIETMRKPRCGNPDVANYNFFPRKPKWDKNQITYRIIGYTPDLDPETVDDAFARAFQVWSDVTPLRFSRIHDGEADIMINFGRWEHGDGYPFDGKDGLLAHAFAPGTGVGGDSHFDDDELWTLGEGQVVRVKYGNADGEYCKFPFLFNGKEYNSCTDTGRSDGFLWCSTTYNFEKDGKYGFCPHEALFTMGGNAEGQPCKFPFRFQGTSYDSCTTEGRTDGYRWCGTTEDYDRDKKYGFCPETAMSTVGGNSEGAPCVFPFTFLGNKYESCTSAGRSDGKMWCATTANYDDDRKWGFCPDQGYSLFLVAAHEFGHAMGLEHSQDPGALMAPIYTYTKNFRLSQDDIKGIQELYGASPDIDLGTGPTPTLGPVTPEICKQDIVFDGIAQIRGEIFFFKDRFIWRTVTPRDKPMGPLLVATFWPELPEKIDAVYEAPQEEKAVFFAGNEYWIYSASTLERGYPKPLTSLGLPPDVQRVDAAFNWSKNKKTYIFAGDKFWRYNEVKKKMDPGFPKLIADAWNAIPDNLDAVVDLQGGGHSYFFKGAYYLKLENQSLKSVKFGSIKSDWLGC
Thrombin inh: counter-screen for RPN11 inhibitors: inhibition of bovine thrombin; shares compounds with Rpn11 block; bovine thrombin cleavage of Ub4-pepOG, fluorescence polarization; inhibition, % at 20 µM; 1,900 tested, 13% active; AID 602333;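 active = mean inhibition at least 40% at 20 µM, or signal 3 deviations below plate average, so some actives read negative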
CSN deneddyl val: validation of inhibitors of human CSN-mediated cullin deneddylation; shares compounds with CSN inh; Csn5 deneddylation of SCF-Nedd8OG, fluorescence polarization, 90 min; inhibition, % at 16.6 µM; 540 tested, 62% active; AID 720654; in the data active = inhibition above about 50%
MMP-2 counter-2: MMP-2 (human) inhibition, counter-screen for CSN hits; shares compounds with CSN inh; recombinant MMP-2, FRET substrate fluorescence, 60 min; inhibition, % at 16.6 µM; 540 tested, 33% active; AID 720655;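 active = corrected plate-normalized z-score of 5 or more, or -5 or less, or inhibition of 15% or more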
Thrombin counter: thrombin (bovine) inhibition, counter-screen for CSN hits. AID 720656. inhibition, % at 16.6 µM. bovine thrombin cleavage of Ub4-pepOG, fluorescence polarization. 540 tested, 49% active. shares compounds with CSN inh;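 active = inhibition at or above a set limit, with a fluorescence interference ratio between 0.5 and a set maximum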
HNF4a DNA conf: change in binding of human HNF4 alpha to DNA, retest; shares compounds with HNF4A DNA FP; HNF4A-FITC DNA binding, fluorescence polarization, 1 h; activity change, % at 12.5 µM; 210 tested, 99% active; AID 1224897; call rule not given here
Hits are given with their value; n = inactive; x = no result given; + = active, no number. Rows were chosen to be rich in hits. Some 1.5% of all compounds tested hit in one or more screens of this group. Rule as the data show it, unless noted: active = inhibition above about 40%; inactive = the rest.

SMILES | CSN inh | Rpn11 block | TPT1 inhibitor | HNF4A DNA FP | caTPT1 confirm | RNase T1 inh | Rpn11 confirm | MMP-2 counter-1 | Thrombin inh | HNF4a DNA conf | others
O=C(c1noc2c1CSc1ccccc1-2)N1CCN(c2ccc(Cl)cc2)CC1 | n | n | n | n | x | x | x | x | x | x
Cc1ccc(C)c(N(CC(=O)N/N=C/c2ccc(-c3ccc([N+](=O)[O-])cc3)o2)S(=O)(=O)c2ccccc2)c1 | 43.7 | x | 41.3 | 92.6 | 50.5 | 61.0 | x | x | x | 54.2
CCCOc1ccc(C(=O)c2ccccc2C(=O)O)cc1OCCC | n | n | n | n | x | x | x | x | x | x
COc1ccc(NC(=O)N(C)C[C@H]2OCc3cnnn3CCCC(=O)N([C@@H](C)CO)C[C@H]2C)c(OC)c1 | n | n | x | n | x | x | x | x | x | x
COc1ccc(-n2c(C)cc(/C=C3\SC(=S)NC3=O)c2C)cc1 | n | + | 30.5 | 40.1 | 24.5 | 36.5 | n | n | n | 59.0
C=CC(=O)N(CCC)C(c1ccccc1)c1ccccc1OC (centres undefined) | n | n | n | n | x | x | x | x | x | x
COC(=O)c1sccc1-n1cccc1C(=O)N1CCOCC1 | n | n | n | n | x | x | x | x | x | x
COC(=O)C1=C(\O)CCCC/C=C\1C(=O)O | n | n | x | n | x | x | x | x | x | x
CCCCn1c(N)c(N(CC(C)C)C(=O)c2cccc(OCc3ccccc3)c2)c(=O)[nH]c1=O | n | n | n | n | x | x | x | x | x | x
COc1cc(/C=C(/C#N)c2nc3ccccc3c(=O)[nH]2)ccc1O | 80.4 | + | 102.0 | 46.5 | 126.4 | 124.4 | n | n | n | 57.9
CC1(C(=O)NS(=O)(=O)c2cccc(C#N)c2)CCN1C(=O)Cc1ccccc1Cl (centres undefined) | n | n | x | n | x | x | x | x | x | x
CN(C)c1ccc(/C=C/C=C2/SC(=S)N(c3ccccc3)C2=O)cc1 | 37.7 | + | 104.1 | 57.4 | 70.6 | 80.9 | 49.4 | n | n | x | CSN deneddyl val=66.7;MMP-2 counter-2=n;Thrombin counter=35.4
CN1C(=O)/C(=C/C=C2/CCCN2C)N(C)C1=S | n | + | 40.5 | 45.6 | 89.8 | 102.5 | 56.0 | n | n | 82.0
CSc1nnc(C)c(/C=C/Nc2ccc(C)cc2)n1 | n | x | 156.2 | 53.4 | 133.9 | 128.1 | x | x | x | 87.8
O=C(NCc1ccc(Cl)c(Cl)c1)c1cc(C2CCCCN2C(=O)c2ccccn2)on1 (centres undefined) | n | n | x | n | x | x | x | x | x | x
O=C(CNC(=O)OCc1ccccc1)NCC(=O)NC(Cc1c[nH]c2ccccc12)C(=O)O (centres undefined) | n | n | x | n | x | x | x | x | x | x
COc1ccc2c(-c3ccccc3)cc(SCC(N)=O)nc2c1 | n | x | 34.7 | 42.9 | 38.7 | 50.4 | x | x | x | 48.5
O=c1oc(/C=C/c2ccc([N+](=O)[O-])s2)nc2ccccc12 | 50.0 | + | 59.8 | n | 58.5 | 70.5 | x | x | x | x | CSN deneddyl val=189.4;MMP-2 counter-2=n;Thrombin counter=25.1
O=Cc1sc(Nc2ccccc2)nc1Cl | n | + | 75.7 | 37.1 | 74.3 | 85.7 | 60.4 | n | n | 59.0
O=C(/C=C\Nc1ccc2c(c1)OCO2)c1ccc(Cl)s1 | n | + | 24.7 | 88.0 | 39.4 | 49.5 | n | n | n | 61.3
COc1ccc2[nH]cc(/C=C/c3cc[n+](C)cc3)c2c1 | n | + | 71.3 | 52.1 | 83.2 | 89.9 | 114.1 | n | 114.2 | 113.7
Cc1sc2nc(COC(=O)c3cccc(OC(F)F)c3)[nH]c(=O)c2c1C | n | n | n | n | x | x | x | x | x | x
O=C(Nc1ccc(Nc2ccncc2)cc1)c1ccc([N+](=O)[O-])cc1 | n | n | n | n | x | x | x | x | x | x
O=C(/C=C\Nc1ccc2c(c1)OCO2)c1cccs1 | n | n | n | n | x | x | x | x | x | x
CSc1nsc(/C=C/Nc2cccc(Cl)c2)c1C#N | n | n | 35.7 | 40.2 | 26.4 | 34.1 | x | x | x | 40.7
SMILES | CSN inh | Rpn11 block | TPT1 inhibitor | HNF4A DNA FP | caTPT1 confirm | RNase T1 inh | Rpn11 confirm | MMP-2 counter-1 | Thrombin inh | HNF4a DNA conf | others
CSc1nsc(/C=C/Nc2ccc(Cl)cc2)c1C#N | n | + | 31.5 | 40.4 | 69.8 | 81.8 | n | n | n | 60.9
C[C@H](CO)N1C[C@H](C)[C@@H](CN(C)Cc2ccc(-c3ccccc3)cc2)Oc2c(NS(=O)(=O)c3cccs3)cccc2C1=O | n | n | x | n | x | x | x | x | x | x
O=C1/C(=C/C=C/c2ccco2)SC(=S)N1c1ccc(O)cc1 | 57.2 | + | 27.6 | n | 49.7 | 56.5 | x | x | x | x | CSN deneddyl val=63.8;MMP-2 counter-2=31.2;Thrombin counter=42.2
CCCC(=O)Nc1sc2c(c1C#N)CCCC2 | n | n | n | n | x | x | x | x | x | x
COc1ccccc1Nc1nc(Cl)c(C=O)s1 | 37.5 | x | 45.0 | 49.5 | 70.3 | 83.0 | x | x | x | 88.8
CCCN1CCc2c(sc(NC(=O)c3ccc(S(=O)(=O)N4CCCC4)cc3)c2C(N)=O)C1 | n | + | 119.6 | 41.4 | 132.4 | 131.9 | n | n | n | 53.8
O=C(CSc1ncnc2scc(-c3ccccc3)c12)N1CCN(Cc2ccc3c(c2)OCO3)CC1 | n | + | 41.3 | 45.7 | 65.8 | 77.4 | n | n | n | 36.7
COc1ccccc1N1N=C(c2ccc([N+](=O)[O-])cc2)CC1c1ccccc1 (centres undefined) | 38.2 | x | 52.1 | 46.6 | 46.0 | 56.8 | x | x | x | x | CSN deneddyl val=106.7;MMP-2 counter-2=n;Thrombin counter=25.0
CC(CNC(=O)CCc1nnc2ccc(N3CCC4(CC3)OCCO4)nn12)c1ccccc1 (centres undefined) | n | n | n | n | x | x | x | x | x | x
COc1ccc(S(=O)(=O)Nc2ccc3c(c2)C(=O)N([C@H](C)CO)C[C@H](C)[C@@H](CN(C)C(=O)Nc2c(C)noc2C)OCCCC[C@H](C)O3)cc1 | n | n | x | n | x | x | x | x | x | x
Cc1noc(C(C)C)c1C(=O)Nc1ccc(-c2nnc3n2CCCCC3)cc1 | n | n | x | n | x | x | x | x | x | x
COc1ccc(NC(=O)CN(C)S(=O)(=O)c2ccc(C)cc2)c([N+](=O)[O-])c1 | n | + | 40.8 | 58.8 | 48.9 | 62.0 | n | n | n | 58.6
COCCn1c(SCC(=O)NNC(=O)c2ccccc2)nc2ccccc21 | n | n | x | n | x | x | x | x | x | x
O=[N+]([O-])c1ccc(N2N=C(c3ccco3)CC2c2ccccc2)cc1 (centres undefined) | 41.8 | x | 135.2 | 49.9 | 107.1 | 108.2 | x | x | x | x | CSN deneddyl val=82.9;MMP-2 counter-2=n;Thrombin counter=36.2
